Test results as given in ChEMBL document CHEMBL1165860, “Synthesis and potential cytotoxic activity of new phenanthrylphenol-pyrrolobenzodiazepines” (2010).
The source made the active and inactive calls. The rule behind the calls is not given here.

Experiments:
MCF7 [1] = assay: Cell cycle arrest in human MCF7 cells assessed as accumulation at G0 phase after 24 hrs using propidium iodide staining by flow cytometry; format: functional, cell-based
Procedure, shortened: (§1)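 MCF-7 cells were grown in DMEM with 10% fetal calf serum, penicillin and streptomycin, at 37 °C in 5% CO2. They were treated for 24 h at 2 and 4 µM, with DMSO-treated cells as controls. Cells were trypsinised, fixed in ice-cold 70% ethanol at 4 °C for 30 min, and RNaseA-treated at 37 °C for 30 min. Phases were read by flow cytometry.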

MCF7 [2] = assay: Increase of cytosolic cytochrome c level in human MCF7 cells at 2 uM after 24 hrs by Western blot analysis; format: functional, cell-based
Procedure, shortened: (§2)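 MCF-7 cells were grown in DMEM with 10% FCS and penicillin/streptomycin at 37 °C in 5% CO2, then treated for 24 h. Cells were lysed in ice-cold RIPA buffer with protease inhibitors and NaF. Protein was measured by Bradford assay, and 30 µg per lane was run on 12% SDS-PAGE and transferred to PVDF. Antibody steps: primary at 4 °C overnight, HRP secondary 1:2000, chemiluminescent detection.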

MCF7 [3] = assay: Cell cycle arrest in human MCF7 cells assessed as accumulation at G1 phase at 4 uM after 24 hrs using propidium iodide staining by flow cytometry; format: functional; procedure, shortened: as §1
MCF7 [4] = assay: Induction of apoptosis in human MCF7 cells assessed as increase of caspase 9 activation at 2 to 4 uM after 1 hr by fluorimetry based assay in presence of caspase 9 inhibitor LEHD-CHO; format: functional, cell-based
MCF7 [5] = assay: Decrease of cyclin D1 level in human MCF7 cells at 4 uM after 24 hrs by Western blot analysis; format: functional, cell-based
Procedure, shortened: (§3)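 MCF-7 cells were treated at 2 or 4 µM for 24 h, then lysed in ice-cold RIPA buffer with protease inhibitors and NaF. Protein was quantified by Bradford. Thirty µg per lane was run on 12% SDS-PAGE and transferred to PVDF. Membranes were blocked 2 h, given primary antibody overnight at 4 °C, then HRP secondary (1:2000) for 1 h. Bands were detected by chemiluminescence.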

MCF7 [6] = assay: Cytotoxicity against human MCF7 cells at 4 uM after 24 hrs by MTT assay relative to control; format: functional, cell-based
Procedure, shortened: (§4)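 MCF-7 cells were seeded at 10,000 cells/well in DMEM with 10% fetal calf serum. They were exposed to 0.5, 1, 2 and 4 µM for 24 h. MTT reduction to formazan was read at 570 nm, with untreated controls taken as 100% viability. DMSO-treated cells served as an additional control.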

MCF7 [7] = assay: Increase of PARP cleavage in human MCF7 cells at 2 uM after 24 hrs by Western blot analysis; format: functional, cell-based; procedure, shortened: as §2
MCF7 [8] = assay: Induction of apoptosis in human MCF7 cells assessed as increase of caspase 9 activation at 2 uM after 1 hr by fluorimetry based assay; format: functional, cell-based
Nucleic Acid [9] = assay: Inhibition of Escherichia coli pBR322 DNA cleavage after 16 hrs by RED100-restriction endonuclease digestion assay; format: nucleic-acid assay
Procedure, shortened: (§5)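 pBR322 DNA was preincubated with compound at final 2, 4, 8, 16 and 32 µM for 16 h at 37 °C. BamHI (10 U/µl) in BamHI buffer was then added for 2 h at 37 °C. Products were separated on agarose in 0.5× Tris–acetate EDTA at 80 V for 1 h and stained with ethidium bromide. Cut and uncut DNA served as controls.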

MCF7 [10] = assay: Cell cycle arrest in human MCF7 cells assessed as accumulation at G0 phase at 2 uM after 24 hrs using propidium iodide staining by flow cytometry; format: functional; procedure, shortened: as §1
MCF7 [11] = assay: Cell cycle arrest in human MCF7 cells assessed as accumulation at G2/M phase at 2 uM after 24 hrs using propidium iodide staining by flow cytometry; format: functional; procedure, shortened: as §1
MCF7 [12] = assay: Cell cycle arrest in human MCF7 cells assessed as accumulation at S phase at 4 uM after 24 hrs using propidium iodide staining by flow cytometry; format: functional; procedure, shortened: as §1
MCF7 [13] = assay: Induction of apoptosis in human MCF7 cells assessed as increase of caspase 8 activation at 2 uM after 1 hr by […] method; format: functional, cell-based
Procedure, shortened: (§6)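 Colorimetric caspase-8 kit on lysates of treated MCF-7 cells. The IETD-pNA substrate was incubated with cell lysate at 37 °C for 1 h, and absorbance was read at 405 nm. Untreated cells served as the control.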

MCF7 [14] = assay: Cell cycle arrest in human MCF7 cells assessed as accumulation at G0 phase at 4 uM after 24 hrs using propidium iodide staining by flow cytometry; format: functional; procedure, shortened: as §1
MCF7 [15] = assay: Induction of apoptosis in human MCF7 cells assessed as increase of caspase 9 activation at 4 uM after 1 hr by fluorimetry based assay; format: functional, cell-based
MCF7 [16] = assay: Induction of apoptosis in human MCF7 cells assessed as increase of caspase 8 activation at 4 uM after 1 hr by […] method; format: functional, cell-based; procedure, shortened: as §6
MCF7 [17] = assay: Induction of apoptosis in human MCF7 cells assessed as DNA fragmentation at 4 uM after 24 hrs using ethidium bromide staining by agarose gel electrophoresis; format: functional, cell-based
Procedure, shortened: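 1.5×10⁶ MCF-7 cells in 60 mm dishes were treated for 24 h and lysed in 10 mM Tris-HCl pH 7.5, 10 mM EDTA, 0.5% Triton X-100. The supernatant was digested with RNase A and proteinase K for 2 h at 37 °C. DNA was isolated by phenol–chloroform extraction and ethanol precipitation, run on 1% agarose with a 100 bp marker, and stained with ethidium bromide under UV.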

MCF7 [18] = assay: Cell cycle arrest in human MCF7 cells assessed as accumulation at S phase at 2 uM after 24 hrs using propidium iodide staining by flow cytometry; format: functional; procedure, shortened: as §1
MCF7 [19] = assay: Cell cycle arrest in human MCF7 cells assessed as accumulation at G1 phase at 2 uM after 24 hrs using propidium iodide staining by flow cytometry; format: functional; procedure, shortened: as §1
MCF7 [20] = assay: Cell cycle arrest in human MCF7 cells assessed as accumulation at G2/M phase at 4 uM after 24 hrs using propidium iodide staining by flow cytometry; format: functional; procedure, shortened: as §1
MCF7 [21] = assay: Decrease of cyclin D1 level in human MCF7 cells at 2 uM after 24 hrs by Western blot analysis; format: functional, cell-based; procedure, shortened: as §3
MCF7 [22] = assay: Increase of cytosolic cytochrome c level in human MCF7 cells at 4 uM after 24 hrs by Western blot analysis; format: functional, cell-based; procedure, shortened: as §2
MCF7 [23] = assay: Induction of p53 expression in human MCF7 cells; format: functional, cell-based
MCF7 [24] = assay: Cytotoxicity against human MCF7 cells at 1 uM after 24 hrs by MTT assay relative to control; format: functional; procedure, shortened: as §4
MCF7 [25] = assay: Increase of PARP cleavage in human MCF7 cells at 4 uM after 24 hrs by Western blot analysis; format: functional, cell-based; procedure, shortened: as §2
Nucleic Acid [26] = assay: Inhibition of Escherichia coli pBR322 DNA cleavage at 16 uM after 16 hrs by RED100-restriction endonuclease digestion assay; format: nucleic-acid assay; procedure, shortened: as §5
MCF7 [27] = assay: Cytotoxicity against human MCF7 cells at 2 uM after 24 hrs by MTT assay relative to control; format: functional; procedure, shortened: as §4

| Structure (SMILES) | Activity (MCF7 [1]) | Activity (MCF7 [2]) | Activity (MCF7 [3]) | Activity (MCF7 [6]) | Activity (MCF7 [7]) | inhibition (Nucleic Acid [9]) | Activity (MCF7 [10]) | Activity (MCF7 [11]) | Activity (MCF7 [12]) | Activity (MCF7 [13]) | Activity (MCF7 [14]) | Activity (MCF7 [15]) | Activity (MCF7 [16]) | Activity (MCF7 [17]) | Activity (MCF7 [18]) | Activity (MCF7 [19]) | Activity (MCF7 [20]) | Activity (MCF7 [22]) | Activity (MCF7 [23]) | Activity (MCF7 [25]) | also measured |
| --- | --- | --- | --- | --- | --- | --- | --- | --- | --- | --- | --- | --- | --- | --- | --- | --- | --- | --- | --- | --- | --- |
| COc1cc2c(cc1OCCCCCOc1ccc(-c3cc4ccccc4c4ccccc34)cc1)N=C[C@@H]1CCCN1C2=O | Dose-dependent effect | Active | 69.07% | Active | Active | Dose-dependent effect | 13.08% | 2.61% | 4.86% | Active | 22.71% | Active | Active | Active | 7.76% | 75.84% | 2.46% | Active | Active | Active | Activity (MCF7 [4]): inactive; Activity (MCF7 [5]): Active; Activity (MCF7 [8]): Active; Activity (MCF7 [21]): Active; Activity (MCF7 [24]): <=50%; inhibition (Nucleic Acid [26]): 100% |
| COc1cc2c(cc1O)N=C[C@@H]1CCCN1C2=O |  | Active | 75.28% |  | Active |  | 3.19% | 13.1% | 14.16% |  | 8.07% |  | Active |  | 20.26% | 65.98% | 3.5% | Active |  | Active |  |
| COc1cc2c(cc1OCCCCOc1ccc(-c3cc4ccccc4c4ccccc34)cc1)N=C[C@@H]1CCCN1C2=O | Dose-dependent effect | Active | 70.3% | Active | Active | Dose-dependent effect | 15.08% | 4.25% | 5.5% | Active | 20.86% | Active | Active | Active | 12.45% | 66.31% | 2.94% | Active | Active | Active | Activity (MCF7 [27]): <=50%; inhibition (Nucleic Acid [26]): 100% |
